Test results reported in ChEMBL document CHEMBL1122519, “Bispyridinamines: a new class of topical antimicrobial agents as inhibitors of dental plaque” (1984).

Legend:
Streptococcus mutans [1] = experiment: Compound is evaluated for the effect of saliva upon the antiplaque activity at 5% of saliva and at 0.01 percentage of compound; - = No staining; format: functional, organism-based
Method in brief: (§1)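 Hydroxylapatite plates were treated twice daily with 1-min exposures to aqueous compound (0.001–0.1%), air-dried and rinsed. They were then incubated anaerobically at 37 °C with S. mutans in sucrose medium for 48 h. The medium held 0, 5 or 50% pooled, centrifuged, filter-sterilised human saliva. Plaque and plate staining were scored visually after FD&C Red No. 3 dye. Staining was scored on plates run without organism.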

Streptococcus mutans [2] = experiment: Compound is evaluated for the effect of saliva upon the staining potential at 0% of saliva and at 0.001 percentage of compound; - = No staining; format: functional, organism-based; method in brief: as §1
Streptococcus mutans [3] = experiment: Compound is evaluated for the effect of saliva upon the antiplaque activity at 0% of saliva and at 0.1 percentage of compound; - = No staining; format: functional, organism-based; method in brief: as §1
Streptococcus mutans [4] = experiment: Compound is evaluated for the effect of saliva upon the antiplaque activity at 0% of saliva and at 0.005 percentage of compound; - = No plaque accumulation; format: functional, organism-based; method in brief: as §1
Streptococcus mutans [5] = experiment: Compound is evaluated for the effect of saliva upon the antiplaque activity at 50% of saliva and at 0.01 percentage of compound; + = Slight plaque accumulation; format: functional, organism-based; method in brief: as §1
Streptococcus mutans [6] = experiment: Compound is evaluated for the effect of saliva upon the antiplaque activity at 5% of saliva and at 0.01 percentage of compound; + = Slight plaque accumulation; format: functional, organism-based; method in brief: as §1
Streptococcus mutans [7] = experiment: Compound is evaluated for the effect of saliva upon the antiplaque activity at 50% of saliva and at 0.1 percentage of compound; + = Slight plaque accumulation; format: functional, organism-based; method in brief: as §1
Streptococcus mutans [8] = experiment: Compound is evaluated for the effect of saliva upon the antiplaque activity at 0% of saliva and at 0.005 percentage of compound; + = Slight staining; format: functional, organism-based; method in brief: as §1
Streptococcus mutans [9] = experiment: Compound is evaluated for the effect of saliva upon the antiplaque activity at 0% of saliva and at 0.001 percentage of compound; - = No plaque accumulation; format: functional, organism-based; method in brief: as §1
Streptococcus mutans [10] = experiment: Compound is evaluated for the effect of saliva upon the antiplaque activity at 5% of saliva and at 0.005 percentage of compound; + = Slight plaque accumulation; format: functional, organism-based; method in brief: as §1
Streptococcus mutans [11] = experiment: Compound is evaluated for the effect of saliva upon the antiplaque activity at 0% of saliva and at 0.01 percentage of compound; + = Slight staining; format: functional, organism-based; method in brief: as §1
Streptococcus mutans [12] = experiment: (§2) Compound is evaluated for the effect of saliva upon the antiplaque activity at 50% of saliva and at 0.01 percentage of compound; - = No staining; format: functional, organism-based; method in brief: as §1
Streptococcus mutans [13] = experiment: (§3) Compound is evaluated for the effect of saliva upon the antiplaque activity at 0% of saliva and at 0.01 percentage of compound; - = No plaque accumulation; format: functional, organism-based; method in brief: as §1
Streptococcus mutans [14] = experiment: Compound is evaluated for the inhibition of plaque-forming enzyme of Streptococcus mutans OMZ-61; format: functional
Method in brief: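 S. mutans OMZ-61 was grown anaerobically at 37 °C for 24 h in glucose medium. The cell-free filtrate, adjusted to pH 5.5, served as the dextran/levan sucrase source. Reactions contained 3 μmol 14C-sucrose in citrate phosphate buffer pH 5.5 with 4% EtOH and ran 2 h at 37 °C. MeOH-insoluble polysaccharide was counted by scintillation. Compounds were tested at 50, 160 and 500 μg base/mL, with lower levels if needed, and I50 was read graphically.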

Streptococcus mutans [15] = experiment: Compound is evaluated for the effect of saliva upon the antiplaque activity at 50% of saliva and at 0.005 percentage of compound; - = No staining; format: functional, organism-based; method in brief: as §1
Streptococcus mutans [16] = experiment: Compound is evaluated for the effect of saliva upon the antiplaque activity at 0% of saliva and at 0.1 percentage of compound; - = No plaque accumulation; format: functional, organism-based; method in brief: as §1
Streptococcus mutans [17] = experiment: Compound is evaluated for the effect of saliva upon the antiplaque activity at 50% of saliva and at 0.1 percentage of compound; - = No staining; format: functional, organism-based; method in brief: as §1
Streptococcus mutans [18] = experiment: Compound is evaluated for the effect of saliva upon the antiplaque activity at 0% of saliva and at 0.05 percentage of compound; - = No plaque accumulation; format: functional, organism-based
Method in brief: (§4)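 Hydroxylapatite plate antiplaque assay against S. mutans run for 48 h, with two 1-min exposures to aqueous compound per 24 h. Growth medium contained 0, 5 or 50% pooled human saliva (paraffin-stimulated, centrifuged, filtered, membrane-sterilized). Plaque was stained with FD&C Red No. 3 and graded none, slight or moderate. Staining potential was scored on plates run without inoculum and graded none or slight.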

Streptococcus mutans [19] = experiment: Compound is evaluated for the effect of saliva upon the staining potential at 0% of saliva and at 0.01 percentage of compound; + = Slight staining; format: functional, organism-based; method in brief: as §4
Staphylococcus aureus = experiment: Minimum antimicrobial inhibitory concentration against Staphylococcus aureus; format: functional
Method in brief: (§5)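 Serial twofold tube dilution in tryptose phosphate broth. Each compound was prepared as a 1000 μg/mL aqueous stock and diluted in double-strength broth, then 2×10^5 cells were added. Tubes were incubated aerobically at 37 °C for 24 h. The MIC was taken as the lowest concentration with no visible growth.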

Escherichia coli [20] = experiment: Minimum inhibitory concentration against Escherichia coli (Vogel); format: functional; method in brief: as §5
Streptococcus mutans [21] = experiment: Compound is evaluated for the growth inhibition of Streptococcus mutans OMZ-61; format: functional
Streptococcus mutans [22] = experiment: as §2; format: functional, organism-based; method in brief: as §4; remark: listed apart in the source
Proteus mirabilis = experiment: Minimum antimicrobial inhibitory concentration against Proteus mirabilis MGH-1; format: functional; method in brief: as §5
Streptococcus mutans [23] = experiment: Compound is evaluated for the effect of saliva upon the antiplaque activity at 50% of saliva and at 0.05 percentage of compound; - = No plaque accumulation; format: functional, organism-based; method in brief: as §4
Streptococcus mutans [24] = experiment: Compound is evaluated for the effect of saliva upon the antiplaque activity at 0% of saliva and at 0.05 percentage of compound; + = Slight staining; format: functional, organism-based; method in brief: as §4
Streptococcus mutans [25] = experiment: Compound is evaluated for the effect of saliva upon the antiplaque activity at 50% of saliva and at 0.025 percentage of compound; - = No staining; format: functional, organism-based; method in brief: as §4
Streptococcus mutans [26] = experiment: Compound is evaluated for the effect of saliva upon the antiplaque activity at 0% of saliva and at 0.025 percentage of compound; + = Slight staining; format: functional, organism-based; method in brief: as §4
Streptococcus mutans [27] = experiment: Compound is evaluated for the effect of saliva upon the antiplaque activity at 50% of saliva and at 0.025 percentage of compound; - = No plaque accumulation; format: functional, organism-based; method in brief: as §4
Streptococcus mutans [28] = experiment: Compound is evaluated for the effect of saliva upon the antiplaque activity at 50% of saliva and at 0.05 percentage of compound; - = No staining; format: functional, organism-based; method in brief: as §4
Streptococcus mutans [29] = experiment: Compound is evaluated for the effect of saliva upon the antiplaque activity at 0% of saliva and at 0.025 percentage of compound; - = No plaque accumulation; format: functional, organism-based; method in brief: as §4
Pseudomonas aeruginosa = experiment: Minimum antimicrobial inhibitory concentration against Pseudomonas aeruginosa MGH-2; format: functional; method in brief: as §5
Streptococcus mutans [30] = experiment: as §3; format: functional, organism-based; method in brief: as §4; remark: listed apart in the source
Streptococcus mutans [31] = experiment: Compound is evaluated for the effect of saliva upon the antiplaque activity at 50% of saliva and at 0.01 percentage of compound; format: functional, organism-based; method in brief: as §4
Escherichia coli [32] = experiment: Antimicrobial minimum inhibitory concentration against Escherichia coli 100/B22; format: functional; method in brief: as §5
Streptococcus mutans [33] = experiment: Minimum plaque inhibitory concentration using a standard test organism, Streptococcus mutans OMZ-61; format: functional, organism-based
Method in brief: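 Ceramic hydroxylapatite plates were soaked twice for 1 min each in compound at […] (aqueous), air-dried and rinsed, then hung in sucrose beef-extract medium (pH 7.0) inoculated with late-log S. mutans OMZ-61. Incubation was anaerobic at 37 °C for 24 h, and treatment plus reinoculation were repeated for a second 24 h. Plaque was stained with 1% FD&C Red No. 3 and scored visually. The value is the lowest concentration giving no plaque while medium growth matched control.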

Escherichia coli [34] = experiment: Antimicrobial minimum inhibitory concentration against Escherichia coli AB1932-1; format: functional; method in brief: as §5
Klebsiella pneumoniae = experiment: Minimum inhibitory concentration against Klebsiella pneumonia 39645; format: functional; method in brief: as §5

Structure (SMILES): CCCCCCCCCCCCCCCC[n+]1ccccc1.[Cl-]
- Staining potential (Streptococcus mutans [1]): No staining
- Staining potential (Streptococcus mutans [2]): No staining
- Staining potential (Streptococcus mutans [3]): No staining
- Plaque accum (Streptococcus mutans [4]): No plaque accumulation
- Plaque accum (Streptococcus mutans [5]): No plaque accumulation
- Plaque accum (Streptococcus mutans [6]): No plaque accumulation
- Plaque accum (Streptococcus mutans [7]): No plaque accumulation
- Staining potential (Streptococcus mutans [8]): No staining
- Plaque accum (Streptococcus mutans [9]): No plaque accumulation
- Plaque accum (Streptococcus mutans [10]): No plaque accumulation
- Staining potential (Streptococcus mutans [11]): No staining
- Staining potential (Streptococcus mutans [12]): No staining
- Plaque accum (Streptococcus mutans [13]): No plaque accumulation
- I50 (Streptococcus mutans [14]): 95 (ug of base) ml-1
- Staining potential (Streptococcus mutans [15]): No staining
- Plaque accum (Streptococcus mutans [16]): No plaque accumulation
- Staining potential (Streptococcus mutans [17]): No staining

Structure (SMILES): CCCCC(CC)CNC(=N)NC(=N)NCCCCCCNC(=N)NC(=N)NCC(CC)CCCC.Cl.Cl (centres undefined) [ALEXIDINE DIHYDROCHLORIDE]
- Plaque accum (Streptococcus mutans [18]): No plaque accumulation
- Staining potential (Streptococcus mutans [19]): No staining
- MIC (Staphylococcus aureus): 0.5 µg/mL
- MIC (Escherichia coli [20]): 2 µg/mL
- MIC (Streptococcus mutans [21]): 0.5 (ug of base) ml-1
- Staining potential (Streptococcus mutans [22]): No staining
- MIC (Proteus mirabilis): 31.3 µg/mL
- Plaque accum (Streptococcus mutans [23]): No plaque accumulation
- Staining potential (Streptococcus mutans [24]): No staining
- Staining potential (Streptococcus mutans [25]): No staining
- Staining potential (Streptococcus mutans [26]): No staining
- Plaque accum (Streptococcus mutans [27]): No plaque accumulation
- Staining potential (Streptococcus mutans [28]): No staining
- Plaque accum (Streptococcus mutans [29]): No plaque accumulation
- MIC (Pseudomonas aeruginosa): 15.6 µg/mL
- Plaque accum (Streptococcus mutans [30]): No plaque accumulation
- Plaque accum (Streptococcus mutans [31]): No plaque accumulation
- MIC (Escherichia coli [32]): 1 µg/mL
- Concentration (Streptococcus mutans [33]): 0.005%
- MIC (Escherichia coli [34]): 1 µg/mL
- I50 (Streptococcus mutans [14]): 156 (ug of base) ml-1
- MIC (Klebsiella pneumoniae): 3.9 µg/mL
